Test results reported in the array DNA melting data of Ke et al. (doi:10.1101/2024.01.08.574731).

What was measured:
[1] = folding enthalpy; higher = less favourable; fluorescence melt of hairpins on a sequencing array, two-state fit; details: sodium 0.088 M
In short: (§1)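 Bootstrapped two-state fits yielded melting temperature and folding enthalpy for library hairpins. Cy3 fluorescence, with annealed Cy3 and quencher oligos, was imaged on a sequenced MiSeq flow cell in 50 mM Na-HEPES pH 8.0, 25 mM NaCl in 2.5 °C steps up to 60 °C, and normalised to pre-quench Cy3 and to control constructs. Four replicates were combined by inverse variance, and fitted temperatures were raised by 9.35 °C to match UV melts.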

[2] = melting temperature; fluorescence melt of hairpins on a sequencing array, two-state fit, raised by 9.35 °C to match UV melts; details: sodium 0.088 M
In short: as §1

Row | Sequence | folding enthalpy [1] [kcal/mol] | Tm [2] [°C]
1 | GATCCGGCGGCGGATC ((((((....)))))) | -41.5 | 58.7
2 | GATCCGGCTCCGGATC ((((((....)))))) | -38.4 | 59.1
3 | GATCCGGCTCGGATC ((((((...)))))) | -39.6 | 59.7
4 | GATCCGGGGTCGGATC ((((((....)))))) | -47.9 | 56.7
5 | GATCCGGGTACGGATC ((((((....)))))) | -36 | 67.9
6 | GATCCGGGTCCGGATC ((((((....)))))) | -39.1 | 62.5
7 | GATCCGGGTGCGGATC ((((((....)))))) | -41 | 63.2
8 | GATCCGGGTTCGGATC ((((((....)))))) | -44.7 | 58.5
9 | GATCCGTAATCGGATC ((((((....)))))) | -34.4 | 57
10 | GATCCGTATGCGGATC ((((((....)))))) | -40.3 | 63.2
11 | GATCCGTCAGCGGATC ((((((....)))))) | -42.6 | 57.4
12 | GATCCGTCCGCGGATC ((((((....)))))) | -36.7 | 61
13 | GATCCGTCTCGGATC ((((((...)))))) | -42.8 | 59.7
14 | GATCCGTGGCGGATC ((((((...)))))) | -41.5 | 56.3
15 | GATCCGTTTCCGGATC ((((((....)))))) | -41.2 | 58.9
16 | GATCCGTTTTCGGATC ((((((....)))))) | -42.2 | 61.8
17 | GATCCTAAAAGGATC ((((((...)))))) | -36.3 | 54.3
18 | GATCCTAAGCAGGATC ((((((....)))))) | -29.9 | 52.9
19 | GATCCTACCGAGGATC ((((((....)))))) | -39.2 | 51.2
20 | GATCCTACTTAGGATC ((((((....)))))) | -37.3 | 53.2
21 | GATCCTAGCGAGGATC ((((((....)))))) | -32.9 | 52.8
22 | GATCCTAGGAGGATC ((((((...)))))) | -35.3 | 54.1
23 | GATCCTAGTCAGGATC ((((((....)))))) | -45.9 | 51.6
24 | GATCCTATAAAGGATC ((((((....)))))) | -38.6 | 51.8

Row | Sequence | folding enthalpy [1] [kcal/mol] | Tm [2] [°C]
25 | GATCCTATAGAGGATC ((((((....)))))) | -28.9 | 50.4
26 | GATCCTATTGAGGATC ((((((....)))))) | -40.9 | 51.4
27 | GATCCTCAAGAGGATC ((((((....)))))) | -38 | 53.4
28 | GATCCTCCGCAGGATC ((((((....)))))) | -14.5 | 44.6
29 | GATCCTCCTCAGGATC ((((((....)))))) | -45.2 | 50.2
30 | GATCCTCCTGAGGATC ((((((....)))))) | -41.2 | 57.2
31 | GATCCTCGACAGGATC ((((((....)))))) | -35.6 | 48.5
32 | GATCCTCGCAGGATC ((((((...)))))) | -33.8 | 55.5
33 | GATCCTCGGAAGGATC ((((((....)))))) | -34.4 | 50.2
34 | GATCCTCGGCAGGATC ((((((....)))))) | -29.4 | 49.7
35 | GATCCTCGGGAGGATC ((((((....)))))) | -37.7 | 56.1
36 | GATCCTCGTTAGGATC ((((((....)))))) | -39.1 | 51.7
37 | GATCCTCTAAGGATC ((((((...)))))) | -33.3 | 54.3
38 | GATCCTCTGGAGGATC ((((((....)))))) | -39.5 | 58.3
39 | GATCCTCTTAAGGATC ((((((....)))))) | -42.5 | 52.9
40 | GATCCTGACAGGATC ((((((...)))))) | -38.9 | 55.7
41 | GATCCTGACTAGGATC ((((((....)))))) | -43.3 | 56.7
42 | GATCCTGAGAAGGATC ((((((....)))))) | -40.2 | 57.6
43 | GATCCTGATCAGGATC ((((((....)))))) | -39.8 | 56.1
44 | GATCCTGCCAAGGATC ((((((....)))))) | -38.6 | 65.6
45 | GATCCTGCCAGGATC ((((((...)))))) | -34.7 | 56.6
46 | GATCCTGCTAAGGATC ((((((....)))))) | -46.2 | 63.2
47 | GATCCTGGAAACAGAATC (((.(((....))).))) | -16.8 | 30.1
48 | GATCCTGGAAACAGGACC (.(((((....))))).) | -14.4 | 40.1

Row | Sequence | folding enthalpy [1] [kcal/mol] | Tm [2] [°C]
49 | GATCCTGGGCAGGATC ((((((....)))))) | -35.7 | 54.2
50 | GATCCTGGGTAGGATC ((((((....)))))) | -33.4 | 51.3
51 | GATCCTGGTAGGATC ((((((...)))))) | -32.6 | 54.6
52 | GATCCTGGTGAGGATC ((((((....)))))) | -42.1 | 52.5
53 | GATCCTGTACAGGATC ((((((....)))))) | -40.7 | 60.2
54 | GATCCTGTGAAGGATC ((((((....)))))) | -35.4 | 58.4
55 | GATCCTGTTAGGATC ((((((...)))))) | -38.1 | 55.4
56 | GATCCTGTTTAGGATC ((((((....)))))) | -44.3 | 52.6
57 | GATCCTTAAGAGGATC ((((((....)))))) | -38.1 | 50.9
58 | GATCCTTACCAGGATC ((((((....)))))) | -33.6 | 52.1
59 | GATCCTTAGAAGGATC ((((((....)))))) | -33.8 | 50.2
60 | GATCCTTAGTAGGATC ((((((....)))))) | -35.8 | 50.3
61 | GATCCTTATTAGGATC ((((((....)))))) | -37.8 | 51.7
62 | GATCCTTCAGAGGATC ((((((....)))))) | -48.2 | 51.6
63 | GATCCTTCCAAGGATC ((((((....)))))) | -47 | 55.3
64 | GATCCTTCTTAGGATC ((((((....)))))) | -41.8 | 52.8
65 | GATCCTTGAAAGGATC ((((((....)))))) | -42.3 | 51.9
66 | GATCCTTTAGAGGATC ((((((....)))))) | -43.7 | 52.2
67 | GATCGAAAAATCGATC ((((((....)))))) | -25.5 | 43.9
68 | GATCGAAACGTCGATC ((((((....)))))) | -41.4 | 50.3
69 | GATCGAAAGGTCGATC ((((((....)))))) | -28.7 | 47.7
70 | GATCGAAATCTCGATC ((((((....)))))) | -32.7 | 48.7
71 | GATCGAAATGTCGATC ((((((....)))))) | -36.8 | 48.7
72 | GATCGAACGATCGATC ((((((....)))))) | -18.9 | 52.8

Row | Sequence | folding enthalpy [1] [kcal/mol] | Tm [2] [°C]
73 | GATCGAACGGTCGATC ((((((....)))))) | -51.2 | 51.1
74 | GATCGAACTTTCGATC ((((((....)))))) | -35.6 | 53.4
75 | GATCGAAGACTCGATC ((((((....)))))) | -30.3 | 48.5
76 | GATCGAAGATTCGATC ((((((....)))))) | -35.5 | 51.4
77 | GATCGAAGCCTCGATC ((((((....)))))) | -33 | 50.9
78 | GATCGAAGTCTCGATC ((((((....)))))) | -35.1 | 49.2
79 | GATCGAAGTTCGATC ((((((...)))))) | -38.4 | 50.3
80 | GATCGAAGTTTCGATC ((((((....)))))) | -44.8 | 53.5
81 | GATCGAATTTTCGATC ((((((....)))))) | -36.1 | 55.1
82 | GATCGACACGTCGATC ((((((....)))))) | -33.7 | 59.7
83 | GATCGACAGATCGATC ((((((....)))))) | -16.1 | 54.8
84 | GATCGACATATCGATC ((((((....)))))) | -43.4 | 51.7
85 | GATCGACATCTCGATC ((((((....)))))) | -36 | 50.3
86 | GATCGACCGATCGATC ((((((....)))))) | -25.4 | 51.6
87 | GATCGACCGTCGATC ((((((...)))))) | -36 | 49
88 | GATCGACCTCTCGATC ((((((....)))))) | -35.8 | 50
89 | GATCGACGCTCGATC ((((((...)))))) | -41.3 | 49.6
90 | GATCGACGTTTCGATC ((((((....)))))) | -42.5 | 50.9
91 | GATCGACTGTTCGATC ((((((....)))))) | -40.5 | 50.6
92 | GATCGAGACTTCGATC ((((((....)))))) | -43.3 | 57.2
93 | GATCGAGAGATCGATC ((((((....)))))) | -25.6 | 54.7
94 | GATCGAGAGCTCGATC ((((((....)))))) | -36.5 | 51.8
95 | GATCGAGAGGTCGATC ((((((....)))))) | -19 | 50.1
96 | GATCGAGATGTCGATC ((((((....)))))) | -37 | 52.5
